Data set [1] addresses T1, Angiotensin II receptor (AT-1) type-1 (Rattus norvegicus, UniProt P29089+P25095).
T1 sequence (P29089 whole entry): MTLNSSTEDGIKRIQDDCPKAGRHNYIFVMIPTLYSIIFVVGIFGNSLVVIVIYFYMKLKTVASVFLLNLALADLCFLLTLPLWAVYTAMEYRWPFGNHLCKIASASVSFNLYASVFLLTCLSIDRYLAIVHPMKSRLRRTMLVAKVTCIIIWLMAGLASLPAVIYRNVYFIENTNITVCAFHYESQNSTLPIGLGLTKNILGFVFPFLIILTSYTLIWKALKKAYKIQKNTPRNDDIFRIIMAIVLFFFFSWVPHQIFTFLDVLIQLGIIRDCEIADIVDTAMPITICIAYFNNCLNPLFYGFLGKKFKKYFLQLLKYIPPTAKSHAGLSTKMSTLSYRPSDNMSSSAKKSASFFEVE
T1 sequence (P25095 whole entry): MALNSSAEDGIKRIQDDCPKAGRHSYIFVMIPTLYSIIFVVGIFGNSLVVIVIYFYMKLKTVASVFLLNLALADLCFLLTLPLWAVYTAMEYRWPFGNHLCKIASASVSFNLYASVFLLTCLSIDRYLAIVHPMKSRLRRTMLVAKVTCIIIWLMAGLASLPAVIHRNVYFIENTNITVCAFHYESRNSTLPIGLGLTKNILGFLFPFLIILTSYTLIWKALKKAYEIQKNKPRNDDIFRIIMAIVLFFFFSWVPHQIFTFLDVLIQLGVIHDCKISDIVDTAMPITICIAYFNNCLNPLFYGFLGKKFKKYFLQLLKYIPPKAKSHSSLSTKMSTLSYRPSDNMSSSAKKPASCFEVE
The data set can be described thus: Displacement of [125I]Sar1,Ile8-Ang2 from AT1 receptor in rat hepatic membrane. The class given is cell membranes, Liver. Summed up: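 Rat liver membranes from male Wistar rats, prepared by differential centrifugation (750g, then 50 000g), 25 µg protein per well in 50 mM Tris-HCl, 100 mM NaCl, 10 mM MgCl₂, 1 mM EDTA, bacitracin, PMSF, 0.1% BSA, pH 7.4. Nonspecific binding defined with 1 µM Ang II. Filtration read-out. IC50 given as mean ± SEM of three determinations.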

A short description of data set [2]: Oral bioavailability in Sprague-Dawley rat at 10 mg/kg, po. Particulars: in vivo.
Data set [3] is described as follows: Apparent permeability from apical to basolateral side of Caco-2 cell. It counts as ADME, cell-based. Particulars: human. Put shortly:
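Caco-2 cells grown in DMEM with 10% FBS on polycarbonate supports, 15-21 days at 37 °C. Compound dosed apically at 10-100 µM final in HBSS with 1% DMSO, at 37 °C, apical-to-basolateral direction. Monolayer integrity checked by [¹⁴C]mannitol permeability. Transported compound measured by HPLC-MS; Papp calculated by equation.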

In data set [4] the target is T2, Type-1 angiotensin II receptor (Oryctolagus cuniculus, UniProt P34976).
T2 sequence (P34976 whole entry): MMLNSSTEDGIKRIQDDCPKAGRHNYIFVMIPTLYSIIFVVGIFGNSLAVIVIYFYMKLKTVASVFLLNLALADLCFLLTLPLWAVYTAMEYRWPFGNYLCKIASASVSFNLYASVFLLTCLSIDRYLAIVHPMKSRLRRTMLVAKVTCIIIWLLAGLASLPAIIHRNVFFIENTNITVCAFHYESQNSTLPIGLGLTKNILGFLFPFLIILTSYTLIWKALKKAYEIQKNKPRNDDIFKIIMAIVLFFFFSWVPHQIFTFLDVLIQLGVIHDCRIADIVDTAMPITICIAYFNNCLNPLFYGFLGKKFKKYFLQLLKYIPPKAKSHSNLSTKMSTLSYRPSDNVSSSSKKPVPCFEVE
Description: Antagonist activity against AT1 receptor assessed as inhibition of Ang2-induced rabbit aortic strip contraction. It counts as functional. Summed up: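 Rabbit aortic strips equilibrated 1 h, washed every 10 min. An Ang II cumulative curve was run, then 30 min washout. Antagonist or vehicle applied for 60 min before a submaximal (70-80%) Ang II challenge, 5 nM in controls. One antagonist concentration per tissue. Response read as % inhibition of contraction; IC50 derived from the regression line.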

Data set [5] in a line: Terminal half life in Sprague-Dawley rat at 3 mg/kg, iv. The class given is ADME, organism-based. Set-up: dose 3 mg/kg, route intravenous. The settings on record: in vivo, read-out: beta t1/2 (converted). Summed up:
(§1)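 Fasted Sprague-Dawley rats, 250-300 g, dosed orally or by tail-vein injection. Blood sampled at selected times and plasma analysed by HPLC. t1/2 (terminal), AUC, observed Cmax and tmax calculated from plasma concentration-time data.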

Data set [6] in a line: AUC in Sprague-Dawley rat at 3 mg/kg, iv. The class given is ADME, organism-based. Particulars: plasma. More on the design: dose 3 mg/kg, route intravenous. Summed up: as §1
The nature of data set [7]: Cmax in Sprague-Dawley rat at 30 mg/kg, po. The class given is ADME, organism-based. More on the design: dose 30 mg/kg, route oral. The settings on record: in vivo. Put shortly: as §1
Data set [8] in a line: AUC in Sprague-Dawley rat at 30 mg/kg, po. The settings on record: plasma. More on the design: dose 30 mg/kg, route oral. It counts as ADME, organism-based. Summed up: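 Fasted Sprague-Dawley rats (250-300 g) given compound orally; blood sampled at selected times after dosing, plasma analysed by HPLC, and area under the plasma concentration-time curve calculated.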
Data set [9] can be described thus: Tmax in Sprague-Dawley rat at 30 mg/kg, po. It counts as ADME, organism-based. Set-up: dose 30 mg/kg, route oral. Particulars: in vivo. Put shortly: as §1
Data set [10] is described as follows: Oral bioavailability in Sprague-Dawley rat at 30 mg/kg, po. It counts as ADME, organism-based. Particulars: in vivo. Summed up:
as §1

Data set [11] is described as follows: Terminal half life in Sprague-Dawley rat at 30 mg/kg, po. Particulars: in vivo, read-out: beta t1/2 (converted). More on the design: dose 30 mg/kg, route oral. The class given is ADME, organism-based. Summed up: as §1

SMILES strings stand for the structures. pIC50: −log10 of the molar value.

In turn, `CCCc1nc2c(C)cc(C)nc2n1Cc1ccc(C2=C(C(=O)NS(C)(=O)=O)C(=O)c3ccccc32)cc1` came in with a half-inhibitory concentration (IC50) in data set [1] of 0.054 µM.

Take `CCCCc1nc2c(C)cc(C)nc2n1Cc1ccc(-c2c(-c3nn[nH]n3)n(C)c(=O)c3ccccc23)cc1`: the 50% inhibitory concentration (IC50) in data set [1] was > 0.3 µM.

As for `CCc1nc2c(C)cc(C)nc2n1Cc1ccc(-c2c(C(=O)O)n(C)c(=O)c3ccccc23)cc1`, in data set [2], the bioavailability worked out at 0%. In data set [3], the Papp A→B came to 0.03 ×10⁻⁶ cm/s. Besides, the negative-log IC50 (pIC50) in [4] was 8.34. Besides, the half-life in [5] was 13.2 min. The compound further displayed an IC50 in data set [1] of 0.0052 µM. Moreover, the area under the curve (AUC) in [6] was found to be 630 ng·h/mL.

For `CCCc1nc2c(C)cc(C)nc2n1Cc1ccc(C2(CC(=O)O)CC(=O)c3ccccc32)cc1` (configuration not stated), in data set [1], the half-maximal inhibitory concentration (IC50) came to 0.139 µM. This lies in the sub-micromolar range.

On to `CCCc1nc2c(C)cc(C)nc2n1Cc1ccc(-c2c(-c3nn[nH]n3)n(C)c(=O)c3ccccc23)cc1`, for which the IC50 in [1] is > 0.3 µM.

`C=C1C(C(=O)O)=C(c2ccc(Cn3c(CCC)nc4c(C)cc(C)nc43)cc2)c2ccccc21` returned an IC50 in data set [1] of 0.06 µM. This lies in the double-digit nanomolar range.

Take `CCCCc1nc2c(C)cc(C)nc2n1Cc1ccc(-c2c(C(=O)O)n(C)c(=O)c3ccccc23)cc1`: the Papp A→B in data set [3] stood at 0.01 ×10⁻⁶ cm/s. Further, the 50% inhibitory concentration (IC50) in [1] turned out to be 0.0062 µM.

As to `CCCc1nc2c(C)cc(C)nc2n1Cc1ccc(C2=C(C(=O)O)C(C)c3ccccc32)cc1` (configuration not stated), the half-inhibitory concentration (IC50) in [1] amounted to 0.099 µM.

With `CCCc1nc2c(C)cc(C)nc2n1Cc1ccc(-c2c(C(=O)O)c(Cl)nc3ccccc23)cc1`, in data set [5], the half-life is 18 min. Moreover, in [1], the 50% inhibitory concentration (IC50) was determined as 0.0077 µM. Besides, in [6], the AUC was 340 ng·h/mL.

`CCCc1nc2c(C)cc(C)nc2n1Cc1ccc(C2=C(C(=O)O)C(O)(CC)c3ccccc32)cc1` (configuration not stated) registered an IC50 in [1] of 0.015 µM.

`CCc1nc2c(C)cc(C)nc2n1Cc1ccc(-c2c(-c3nn[nH]n3)n(C)c(=O)c3ccccc23)cc1`: in data set [1], the IC50 was > 0.3 µM.

On to `CCCc1nc2c(C)cc(C)nc2n1Cc1ccc(C2=C(C(=O)O)C(C)(O)c3ccccc32)cc1` (configuration not stated), for which the pIC50 in data set [4] is 7.48. Moreover, the concentration for half-maximal inhibition (IC50) in data set [1] was determined as 0.011 µM.

On to `CCCc1nc2c(C)cc(C)nc2n1Cc1ccc(C2(C(C(=O)O)C(=O)O)CC(=O)c3ccccc32)cc1` (configuration not stated), for which the IC50 in data set [1] was 0.055 µM. In other words, the double-digit nanomolar range.

Take `CCc1nc2c(C)cc(C)nc2n1Cc1ccc(C2=C(C(=O)O)C(=O)c3ccccc32)cc1`: the IC50 in [1] turned out to be 0.053 µM.

In turn, `CCCc1nc2c(C)cc(C)nc2n1Cc1ccc(C2C(C(=O)O)=C(C)c3ccccc32)cc1` (configuration not stated) displayed a half-maximal inhibitory concentration (IC50) in [1] of 0.047 µM. The IC50 values of the last two compounds are within 1.5-fold of each other.

On to `CCCc1nc2c(C)cc(C)nc2n1Cc1ccc(C2=C(C(=O)NS(=O)(=O)c3ccccc3)C(=O)c3ccccc32)cc1`, for which, in [1], the IC50 was found to be 0.131 µM.

`CCCc1nc2c(C)cc(C)nc2n1Cc1ccc(-c2c(C(=O)O)n(C)c(=O)c3ccccc23)cc1` showed an IC50 in data set [1] of 0.0057 µM.

Consider `CCCc1nc2c(C)cc(C)nc2n1Cc1ccc(-c2c(C(=O)O)c(C)nc3ccccc23)cc1`, for which, in data set [4], the pIC50 was 7.89. In addition, the half-life in data set [5] was 19.8 min. The half-inhibitory concentration (IC50) in data set [1] amounted to 0.009 µM. In data set [6], this compound registered an AUC of 500 ng·h/mL.

`CCc1nc2c(C)cc(C)nc2n1Cc1ccc(-c2c(-c3nn[nH]n3)cnc3ccccc23)cc1` came in with a Cmax in data set [7] of 4200 ng/mL. For the same compound, the results for the area under the curve (AUC) in data set [8] and in [6] were 4400 ng·h/mL and 890 ng·h/mL, respectively. Moreover, the Papp A→B in [3] turned out to be 0.1 ×10⁻⁶ cm/s. Also, the pIC50 in data set [4] is 8.05. Further, in [9], the Tmax amounted to 30 min. Further, the values for the half-life in data set [5] and in [11] were 40.8 min and 60 min, respectively. The IC50 in data set [1] worked out at 0.0069 µM. In [10], this compound had a bioavailability of 49%.

As to `CCCc1nc2c(C)cc(C)nc2n1Cc1ccc(-c2c(C(=O)O)c(N)nc3ccccc23)cc1`, the negative logarithm of the IC50 (pIC50) in [4] is 8.48. For the same compound, the half-life in data set [5] was 16.8 min. This compound also showed a half-inhibitory concentration (IC50) in data set [1] of 0.0042 µM. In data set [6], this compound had an AUC of 520 ng·h/mL.

In data set [7], `CCCCc1nc(Cl)c(CO)n1Cc1ccc(-c2ccccc2-c2nn[nH]n2)cc1` [LOSARTAN] displayed a Cmax of 27500 ng/mL. For the same compound, the results for the exposure (AUC) in data set [8] and in [6] were 74800 ng·h/mL and 12400 ng·h/mL, respectively. Besides, the Papp A→B in data set [3] was 1.15 ×10⁻⁶ cm/s. Moreover, the Tmax in data set [9] is 30 min. The half-life in [5] is 282 min; in data set [11], 180 min. For the same compound, the bioavailability in data set [10] stood at 60%.
